This note sets out measurements from ChEMBL document CHEMBL2177078, “New positron emission tomography (PET) radioligand for imaging σ-1 receptors in living subjects” (J Med Chem, 2012).

Data set [1] can be described thus: Binding affinity to acetylcholine esterase at 100 nM.
The target of data set [2] is Histamine H2 receptor (Homo sapiens) (UniProt P25021). Kind of data set: Binding affinity to histamine H2 receptor at 100 nM.
Data set [3] can be described thus: Binding affinity to sodium channel site 2 at 100 nM.
Data set [4] addresses Sigma non-opioid intracellular receptor 1 (Homo sapiens) (UniProt Q99720). Kind of data set: Binding affinity to Sigma1 receptor overexpressed in CHO cells after 30 to 120 mins by gamma counting. As to conditions: tested as the 18F-labelled form. The class given is cell-based. The method in brief: (§1)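 CHO cells grown in Ham's F-12, seeded 2 × 10^5 per well, transfected 24 h later with 0.8 μg empty pcDNA (control) or 0.8 μg S1R (OPRS1) DNA; medium refreshed at 12 h. At 24 h post-transfection, exposed to [18F] tracer (2 μCi/well) for 30 and 120 min, triplicate wells. Washed twice with cold PBS, lysed in 1 N NaOH, gamma counted; normalized to Bradford protein.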

In data set [5] the target is Sodium-dependent noradrenaline transporter (Homo sapiens) (UniProt P23975). Kind of data set: Binding affinity to norepinephrine transporter at 100 nM.
Data set [6] is described as follows: Binding affinity to peripheral muscarinic receptor at 100 nM.
A short description of data set [7]: Binding affinity to alpha bungarotoxin insensitive neuronal nicotinic receptor at 100 nM.
Data set [8] is described as follows: Binding affinity to alpha-2 adrenergic receptor at 100 nM.
For data set [9], the target named is T1, Muscarinic acetylcholine receptor M2 (Homo sapiens) (UniProt P08172).
T1 sequence (whole entry): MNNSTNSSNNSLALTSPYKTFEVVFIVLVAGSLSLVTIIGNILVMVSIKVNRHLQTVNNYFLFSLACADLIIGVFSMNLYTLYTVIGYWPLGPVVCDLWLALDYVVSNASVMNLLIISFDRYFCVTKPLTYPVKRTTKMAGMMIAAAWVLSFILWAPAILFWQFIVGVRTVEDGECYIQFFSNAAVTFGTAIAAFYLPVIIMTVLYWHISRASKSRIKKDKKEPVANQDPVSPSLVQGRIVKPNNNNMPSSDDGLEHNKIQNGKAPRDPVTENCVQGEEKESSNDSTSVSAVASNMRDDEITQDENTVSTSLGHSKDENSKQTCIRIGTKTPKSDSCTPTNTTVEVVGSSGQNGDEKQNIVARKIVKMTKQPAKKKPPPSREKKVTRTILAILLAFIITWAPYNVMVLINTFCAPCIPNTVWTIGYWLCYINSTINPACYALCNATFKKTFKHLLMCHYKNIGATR
The experiment in a line: Binding affinity to muscarinic M2 receptor at 100 nM.

The target in data set [10] is Sigma non-opioid intracellular receptor 1 (Homo sapiens) (UniProt Q99720). The experiment in a line: Binding affinity to Sigma1 receptor overexpressed in CHO cells after 120 mins by gamma counting relative to control. The class given is cell-based. The note with it: tested as the 18F-labelled form. In short, it runs like this: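 CHO cells grown in Ham's F-12, 2 × 10^5 per well, transfected 24 h later with 0.8 μg empty pcDNA (control) or S1R (OPRS1) cDNA; medium refreshed at 12 h. At 24 h post-transfection, 2 μCi [18F] tracer per well; triplicates; 30 and 120 min uptake, two cold PBS washes, 1 N NaOH lysis, γ counting, normalized to Bradford protein.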

The target of data set [11] is T2, Sigma non-opioid intracellular receptor 1 (Rattus norvegicus, UniProt Q9R0C9). The experiment in a line: Displacement of [3H](+)-pentazocine from Sigma1 receptor in rat liver homogenate. The class given is tissue-based. Background: Loss of bound radioactivity is the signal in a displacement assay; it reports binding, not function.
Data set [12] in a line: Binding affinity to calcium channel L type at 100 nM.
Data set [13] can be described thus: Displacement of [3H]di-o-tolylguanidine from Sigma2 receptor in rat liver homogenate. The class given is tissue-based. In short, it runs like this: (§2)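 Competition binding of unlabeled ligand in rat brain or rat liver homogenates. S2R binding run in the presence of 300 nM 1 to mask S1R sites. Liver assays run on a 96-well platform.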
Data set [14] relates to Cortex. Kind of data set: Biodistribution in mouse cortex at 200 uCi after 60 mins by autoradiography. The class given is ADME, organism-based. The note with it: in vivo, 1 h. The method in brief: (§3)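 Mice injected iv with 200-250 μCi tracer; brains taken 60 min later after saline perfusion, snap frozen and cut as 12 μm sagittal sections. Sections air-dried 10 min, exposed to 18F-sensitive phosphor screens 12 h at 4 °C, then imaged; anatomy confirmed by Nissl staining. Blocking arm given BD1047 (1 mg/kg) 10 min before tracer.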

Data set [15] is filed under the species Mus musculus. The experiment in a line: Biodistribution in mouse brain facial nucleus at 200 uCi after 60 mins by autoradiography. The data set is classed as ADME, organism-based. The note with it: in vivo, 1 h. In short, it runs like this:
as §3

The subject of data set [16] is CHO. Kind of data set: Cellular uptake in CHO cells after 30 to 120 mins by gamma counting. The class given is ADME, cell-based, Cricetulus griseus. As to conditions: chinese hamster. In short, it runs like this: as §1
For data set [17], the system named is Cerebellum. Kind of data set: Biodistribution in mouse cerebellum at 200 uCi after 60 mins by autoradiography. The class given is ADME, organism-based. The note with it: in vivo, 1 h. The method in brief:
as §3

The subject of data set [18] is Brain. Kind of data set: Biodistribution in mouse brain assessed as reduction in compound uptake at 95-125 uCi, iv administered 10 mins post BD1047 treatment measured after 60 mins by PET imaging. The data set is classed as ADME, organism-based. As to conditions: in vivo, 1 h. The method in brief: (§4)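 Normal Balb C mice (20-30 g) under isoflurane (3% induction, 1-3% maintenance). […] Dynamic list-mode microPET acquisition started just before injection and ran 60 min; images reconstructed by 2D OSEM, whole-brain time-activity curves.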

For data set [19], the system named is Brain. The experiment in a line: Biodistribution in mouse brain at 200 uCi administered 10 mins post BD1047 treatment measured after 60 mins by autoradiography. The data set is classed as ADME, organism-based. The note with it: in vivo, 1 h. In short, it runs like this:
as §3

Data set [20] has as its system Brain. Kind of data set: Biodistribution in mouse brain assessed as reduction in compound uptake at 95-125 uCi, iv administered 10 mins post haloperidol treatment measured after 60 mins by PET imaging. The class given is ADME, organism-based. As to conditions: in vivo, 1 h. In short, it runs like this:
as §4

For data set [21], the species on record is Mus musculus. Kind of data set: Biodistribution in mouse midbrain at 200 uCi after 60 mins by autoradiography. The data set is classed as ADME, organism-based. The note with it: in vivo, 1 h. In short, it runs like this: as §3
The subject of data set [22] is Brain. The experiment in a line: Drug uptake in Balb C mouse brain at 630-690 uCi, iv after 60 mins by HPLC analysis. The class given is ADME, organism-based. As to conditions: in vivo, 1 h. In short, it runs like this:
(§5)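 Balb C mice (n=2 per time point) received 630-690 μCi tracer iv; brain and liver collected at 30 and 60 min. Tissue homogenized in 500 μL ice-cold acetonitrile, centrifuged 9,400 g for 4 min. Supernatants run on reversed-phase radio-HPLC; percent intact parent = parent peak area/total peak area × 100, decay corrected to dosing. Extraction efficiency checked by gamma counting.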

Data set [23] has as its system Hippocampus. Kind of data set: Biodistribution in mouse hippocampus at 200 uCi after 60 mins by autoradiography. The data set is classed as ADME, organism-based. As to conditions: in vivo, 1 h. In short, it runs like this: as §3
The species named for data set [24] is Mus musculus. The experiment in a line: Biodistribution in mouse corpus callosum at 200 uCi after 60 mins by autoradiography. The data set is classed as ADME, organism-based. As to conditions: in vivo, 1 h. The method in brief:
as §3

Data set [25] relates to Brain. The experiment in a line: Drug uptake in Balb C mouse brain at 630-690 uCi, iv after 30 mins by HPLC analysis. The class given is ADME, organism-based. The note with it: in vivo, 0.5 h. The method in brief:
as §5

Data set [26] has as its system Liver. The experiment in a line: Drug uptake in Balb C mouse liver at 630-690 uCi, iv after 30 mins by HPLC analysis. The class given is ADME, organism-based. As to conditions: in vivo, 0.5 h. The method in brief: as §5
The subject of data set [27] is Brain. Kind of data set: Biodistribution in mouse brain assessed as reduction in compound uptake at 95-125 uCi, iv administered 10 mins post FTC-146 treatment measured after 60 mins by PET imaging. The class given is ADME, organism-based. The note with it: in vivo, 1 h. The method in brief:
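Normal Balb C mice (20-30 g) under isoflurane (3% induction, 1-3% maintenance). […] Dynamic microPET list-mode acquisition for 60 min, OSEM reconstruction. Whole-brain uptake from time-activity curves, reduction read at 60 min.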

In data set [28] the test system is Brain. Kind of data set: Biodistribution in mouse brain at 95-125 uCi, iv by PET imaging. The data set is classed as ADME, organism-based. As to conditions: in vivo. The method in brief:
as §4

The test system of data set [29] is Liver. The experiment in a line: Drug uptake in Balb C mouse liver at 630-690 uCi, iv after 60 mins by HPLC analysis. The class given is ADME, organism-based. As to conditions: in vivo, 1 h. The method in brief:
as §5

Data set [30] relates to CHO. The experiment in a line: Cellular uptake in CHO cells after 30 to 120 mins by liquid scintillation counting. The class given is ADME, cell-based, Cricetulus griseus. As to conditions: chinese hamster. The method in brief:
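Uptake in CHO cells in Ham's F-12, empty-pcDNA or S1R-transfected (0.8 μg DNA, 2 × 10^5 cells/well). [18F]13 at 2 μCi per well or [3H]1, 30 and 120 min, triplicate. Cells washed with cold PBS and lysed in 1 N NaOH. Counted by gamma counter (18F) or liquid scintillation (3H), normalized to Bradford protein.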

For data set [31], the target named is T2, Sigma non-opioid intracellular receptor 1. Kind of data set: Displacement of [3H](+)-pentazocine from Sigma1 receptor in rat brain homogenate. The class given is tissue-based.
The nature of data set [32]: Displacement of [3H]di-o-tolylguanidine from Sigma2 receptor in rat brain homogenate. The data set is classed as tissue-based. The method in brief:
as §2

Molecules are shown by their SMILES. Activity calls are given as the source filed them. The rule behind the calls is not given here.

T2 sequence (Q9R0C9 whole entry): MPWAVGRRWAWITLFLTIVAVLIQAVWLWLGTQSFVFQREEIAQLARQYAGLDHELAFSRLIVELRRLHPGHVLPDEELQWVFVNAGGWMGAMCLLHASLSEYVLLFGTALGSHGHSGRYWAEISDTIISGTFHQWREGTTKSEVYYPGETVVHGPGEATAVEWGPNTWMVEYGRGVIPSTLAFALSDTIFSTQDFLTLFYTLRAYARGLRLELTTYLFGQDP
Chain of Sigma non-opioid intracellular receptor 1 (Homo sapiens) (Q99720 whole entry): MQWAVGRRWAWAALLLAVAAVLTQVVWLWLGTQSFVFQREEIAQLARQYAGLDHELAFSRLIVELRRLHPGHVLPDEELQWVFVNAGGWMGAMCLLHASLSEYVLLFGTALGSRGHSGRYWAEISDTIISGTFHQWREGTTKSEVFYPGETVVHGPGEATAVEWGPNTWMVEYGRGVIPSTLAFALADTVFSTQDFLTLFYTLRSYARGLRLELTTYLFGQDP
Chain of Histamine H2 receptor (Homo sapiens) (P25021 whole entry): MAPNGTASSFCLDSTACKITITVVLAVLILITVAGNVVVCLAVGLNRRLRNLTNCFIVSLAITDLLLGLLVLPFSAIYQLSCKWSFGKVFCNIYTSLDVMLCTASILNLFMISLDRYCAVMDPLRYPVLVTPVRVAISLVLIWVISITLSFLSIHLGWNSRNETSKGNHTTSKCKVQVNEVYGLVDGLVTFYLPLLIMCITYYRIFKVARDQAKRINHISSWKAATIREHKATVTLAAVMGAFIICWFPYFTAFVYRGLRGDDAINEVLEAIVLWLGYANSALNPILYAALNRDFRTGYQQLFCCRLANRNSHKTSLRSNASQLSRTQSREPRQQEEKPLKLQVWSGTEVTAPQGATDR
Chain of Sodium-dependent noradrenaline transporter (Homo sapiens) (P23975 whole entry): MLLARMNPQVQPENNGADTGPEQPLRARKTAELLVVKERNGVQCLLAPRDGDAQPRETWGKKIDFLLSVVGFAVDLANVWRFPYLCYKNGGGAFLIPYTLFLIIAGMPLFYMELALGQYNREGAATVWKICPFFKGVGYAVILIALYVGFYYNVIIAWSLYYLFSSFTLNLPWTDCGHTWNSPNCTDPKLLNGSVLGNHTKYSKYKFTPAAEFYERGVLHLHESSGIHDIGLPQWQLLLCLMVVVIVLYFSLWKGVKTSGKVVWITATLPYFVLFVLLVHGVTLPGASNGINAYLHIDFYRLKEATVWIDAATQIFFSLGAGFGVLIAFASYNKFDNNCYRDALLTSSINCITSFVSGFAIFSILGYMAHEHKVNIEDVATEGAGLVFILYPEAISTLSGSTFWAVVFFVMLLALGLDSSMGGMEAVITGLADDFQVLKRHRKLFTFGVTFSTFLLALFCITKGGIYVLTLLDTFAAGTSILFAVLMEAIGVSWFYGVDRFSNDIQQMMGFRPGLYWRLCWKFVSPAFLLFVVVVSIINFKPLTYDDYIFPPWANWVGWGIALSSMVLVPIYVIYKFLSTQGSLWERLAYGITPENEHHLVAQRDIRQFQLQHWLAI

For `O=c1sc2cc(CCCF)ccc2n1CCN1CCCCCC1`, the Activity in [1], in data set [2], in data set [3], in data set [5], in data set [6] and in data set [7] was under 50% in each case. For the same molecule, the Activity in data set [8], in [9] and in data set [12] was under 50% throughout. Besides, the result in data set [4] was Active. Moreover, the fold change (FC) in data set [10] turned out to be 4. Also, the Ki was determined as 0.96 nM in data set [11] and 467 nM in data set [13].

With `O=c1sc2cc(CCC[18F])ccc2n1CCN1CCCCCC1`, the Drug uptake result was “Active” in [14]; “Active” in [15]; “Active” in data set [16]; “Active” in [17]; 81% in [18]; “Not Active” in data set [19]. Moreover, the Drug uptake is reported as 80% in data set [20]; “Active” in [21]; 100% in [22]; “Active” in data set [23]; “Not Active” in [24]; 100% in data set [25]. Moreover, the Drug uptake in [26] is recorded as 34%; in data set [27], 82%; in data set [28], “Active”; in data set [29] it was 27%.

In the case of `[3H]c1cc2c(c([3H])c1O)[C@@]1(C)CCN(CC=C(C)C)[C@@H](C2)[C@H]1C`, in data set [30], the Drug uptake result was “Active”.

On to `CCCc1ccc2c(c1)sc(=O)n2CCN1CCCCCC1`, for which the results for the inhibitory constant (Ki) in data set [31], in [32] and in [13] were 1.7 nM, 627 nM and 247 nM, respectively.

By Ki is commonly meant a dissociation constant, usually derived from enzyme kinetics or from competition with a known ligand. A higher Ki goes with a looser hold on the target.
